Sampled rows, rich in hits. Any-hit rate of the full collection: about 2.9%.
mHtt clearance = clearance of mutant huntingtin inclusions, primary screen, imaging, HeLa Exon1htt(103Q)mCFP, confocal imaging. aggregate imaging; zero = plate's median compound well. inhibition, % at 1.5 µM. hit rate 0.42% among 47,000. AID 853, 2007;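 active = inhibition of aggregate fluorescence above about 70%, also judged a hit by eye on the cell image, limit read from the data, passing the limit was not always enough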;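 also: cells exposed to compound for three days before fixation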
SF-1 act = activators of human SF-1, primary screen, cell-based, CHO-K1, Gal4-SF-1 LBD, luciferase luminescence; Steroidogenic factor 1 (Homo sapiens), Q13285; CHO-K1 Gal4-SF-1 LBD luciferase reporter; % increase over DMSO SF-1-specific signal; activation, % at 10 µM; hit rate 1.9% among 65,000;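 active = activation above the mean activation of all tested compounds plus 3 SD, cut at about 50% in these data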
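System: CHO-K1 cells with Gal4–hSF-1 LBD chimera plus Gal4-driven luciferase; quantity: 4,000 CHO-K1 cells per well; compound: one dose, 10 µM compound, 1% DMSO; times: 20 h compound treatment, 37 °C; measured by: SteadyLite luciferase luminescence; read-out: percent activation versus DMSO; benchmarks: DMSO and mock-transfected background; replicates: one test per compound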
JNK3 inh = JNK3 kinase activity inhibitors, primary screen, biochemical, human, purified enzyme; AID 746, 2007; HTS; hit rate 0.61% among 60,000; inhibition, % at 8 µM; in the data active = inhibition above about 17%;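 also: 0% = DMSO and 100% = reference inhibitor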
Target sequence (P53779 whole entry, looked up): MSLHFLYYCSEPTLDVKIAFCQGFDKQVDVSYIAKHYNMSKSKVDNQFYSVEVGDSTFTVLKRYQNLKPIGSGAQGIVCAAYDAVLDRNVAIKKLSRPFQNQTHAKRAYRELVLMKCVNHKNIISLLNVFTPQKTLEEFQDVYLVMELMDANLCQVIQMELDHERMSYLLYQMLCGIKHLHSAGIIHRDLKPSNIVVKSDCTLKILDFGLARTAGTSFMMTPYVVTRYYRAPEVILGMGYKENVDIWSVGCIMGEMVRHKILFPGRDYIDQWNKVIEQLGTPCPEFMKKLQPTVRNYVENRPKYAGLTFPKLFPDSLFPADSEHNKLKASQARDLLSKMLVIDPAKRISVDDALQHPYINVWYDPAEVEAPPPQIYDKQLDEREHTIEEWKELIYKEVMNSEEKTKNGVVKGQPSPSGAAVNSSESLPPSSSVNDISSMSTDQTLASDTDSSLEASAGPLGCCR
RORa activator = activators of orphan receptor RORA, primary screen, cell-based, luminescence | Nuclear receptor ROR-alpha (Homo sapiens), P35398 | CHO-K1 Gal4-RORA LBD luciferase reporter; percent increase over mock-subtracted basal signal | activation, % at 10 µM | hit rate 1.5% among 65,000;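 active = activation above the mean of all tested compounds plus 3 SD, cut at about 49% in these data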;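 also: 0% = DMSO-treated RORA cells and 100% = added signal equal to DMSO minus mock-transfected cells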
ROCK2 inh = inhibitors of human ROCK2 kinase, primary screen, biochemical, high-throughput, luminescence; Rho-associated protein kinase 2 (Homo sapiens), O75116; purified ROCK2, Kinase-Glo ATP depletion luminescence; inhibition, % at 6 µM; hit rate 0.35% among 60,000; AID 604, 2007;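 active = inhibition above the screen-wide mean inhibition plus 3 SD, cut at about 18% in these data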;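 also: plate controls were DMSO wells for no effect and Y-27632 control wells after no-enzyme background subtraction for full effect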
PKA inh = inhibitors of human PKA kinase activity, primary screen, biochemical, ATP-depletion luminescence, Kemptide substrate | PKA Kemptide phosphorylation, Kinase-Glo ATP luminescence | inhibition, % at 6 µM | cAMP-dependent protein kinase catalytic subunit alpha (Homo sapiens), P17612 | AID 524, 2006 | hit rate 0.1% among 65,000;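 active = inhibition above the screen-wide mean inhibition plus 3 SD, cut at about 21% in these data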
The depositor's hits bear a star.

What do the screens show for `Cc1csc2ncc(C(=O)NCc3ccccn3)c(=O)n12`?
SF-1 act: 7.4; JNK3 inh: 6.8; RORa activator: -16.2; ROCK2 inh: 5.1; PKA inh: -0.8

How did Cc1ccccc1-c1nc2cc(N)ccc2o1 do in these assays?
mHtt clearance: 29.7; SF-1 act: 57.8*; JNK3 inh: -1.3; RORa activator: 41.3; ROCK2 inh: -5.0; PKA inh: -4.3

How did COC(=O)c1cc(C(=O)OC)cc(N2C(=O)CC(Sc3nc(C)cc(C)n3)C2=O)c1 (stereo unspecified) do in these assays?
mHtt clearance: -22.2; SF-1 act: 15.0; JNK3 inh: 5.0; RORa activator: -7.2; ROCK2 inh: 4.7; PKA inh: 7.5

Results for COc1ccc(/C=N/Nc2ccccc2)cc1Cn1nc(C)c([N+](=O)[O-])c1C ?
mHtt clearance: 23.3

Results for Cc1nc2ccccc2c(=O)n1NC(=O)Cc1ccccc1 ?
mHtt clearance: -30.1

How did CC(=O)NC(C)C(=O)OCc1ccc(Cl)cc1Cl (stereo unspecified) do in these assays?
mHtt clearance: 4.2; SF-1 act: 6.0; JNK3 inh: 0.2; RORa activator: -18.0; ROCK2 inh: 6.4; PKA inh: 8.0

What do the screens show for `COCC(=O)Nc1ccccc1C(=O)Nc1ccc(OC)cc1`?
SF-1 act: 58.6*; JNK3 inh: -3.2; RORa activator: 18.7; ROCK2 inh: 5.1; PKA inh: 3.4

Results for c1ccc(-c2noc(C34CC5CC(CC(C5)C3)C4)n2)nc1 ?
SF-1 act: 85.6*; JNK3 inh: 5.4; RORa activator: 42.1; ROCK2 inh: 4.2; PKA inh: 2.9

Results for CSCCC(Nc1ncnc2ccc(Br)cc12)C(=O)O (stereo unspecified) ?
SF-1 act: 3.5; JNK3 inh: 19.5*; RORa activator: -5.6; ROCK2 inh: -4.8; PKA inh: -1.1

How did CCCC(=O)Nc1nc2ccc(OCC)cc2s1 do in these assays?
mHtt clearance: 6.0; SF-1 act: 50.5*; JNK3 inh: 8.7; RORa activator: 49.1*; ROCK2 inh: 5.6; PKA inh: 6.5

How did CC1=CCC(COC(=O)Nc2ccccc2)CC1 (stereo unspecified) do in these assays?
mHtt clearance: 23.7; SF-1 act: 15.6; JNK3 inh: -4.7; RORa activator: 89.9*; ROCK2 inh: -5.6; PKA inh: -14.4

What do the screens show for `Cc1ccccc1OCc1nc2c3cnn(C)c3ncn2n1`?
mHtt clearance: 26.4; SF-1 act: 37.3; RORa activator: 49.8*; PKA inh: 5.3

Results for c1coc(-c2nnc3sc(-c4cccs4)nn23)c1 ?
SF-1 act: 3.3; JNK3 inh: -4.1; RORa activator: 22.0; ROCK2 inh: -7.9; PKA inh: 4.5

What do the screens show for `Cn1cccc1C(=O)OCc1csc(-c2ccccc2)n1`?
SF-1 act: 6.4; JNK3 inh: 9.6; RORa activator: 59.1*; ROCK2 inh: 3.4; PKA inh: 4.8

How did O=C(COC(=O)Cc1ccsc1)NC1CCCCCC1 do in these assays?
mHtt clearance: 74.2*; SF-1 act: 8.3; JNK3 inh: -1.5; RORa activator: 3.6; ROCK2 inh: 3.4; PKA inh: 8.9

Results for c1ccc2oc(CCc3nc4ccccc4o3)nc2c1 ?
SF-1 act: 35.0; JNK3 inh: -0.7; RORa activator: 44.9; ROCK2 inh: 5.8; PKA inh: 13.3

Results for Cc1cc(N2CCOCC2)nc2ccc(NC(=O)CCC(=O)N3CCCC(C)C3)cc12 (stereo unspecified) ?
SF-1 act: 9.6; JNK3 inh: 1.9; RORa activator: -5.2; ROCK2 inh: 5.0; PKA inh: 1.5

What do the screens show for `CCN(Cc1ccccc1)C(=O)CCCOc1ccccc1`?
SF-1 act: 31.5; JNK3 inh: -3.2; RORa activator: 58.0*; ROCK2 inh: 5.0; PKA inh: 11.0

Assay outcomes deposited in PubChem BioAssay by several laboratories.
